Shown are actives, neighbours in structure and some others; about 5.1% of the full set was active somewhere.
APP 5'UTR act: activators of APP 5'UTR luciferase reporter, primary screen, SH-SY5Y cells; SH-SY5Y APP 5'UTR luciferase reporter, luminescence; zero percent = DMSO vehicle wells; activation, % at 2 µM; 190,000 compounds, 1% hits;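 active = activation above a set limit, based on mean plus 3 SD of controls, cut at about 140% in these data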
STAT3 inh: IL-6 driven STAT3 reporter inhibitors, primary screen, U3A cells, luciferase, luminescence, MLSCN library; IL-6 STAT3-luciferase reporter; host cell line lacks STAT1; inhibition, % at 5.5 µM; 190,000 compounds, 0.89% hits;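 active = inhibition above the mean inhibition across all screened compounds plus 3 SD, cut at about 44% in these data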;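 note: 0% = DMSO only wells and 100% = 100 µM nifuroxazide control wells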
NF-kB neuron act: activators of NF-kB expression in neurons, primary screen, cell-based, HTS | fold change at 12.5 µM | 190,000 compounds, 1.6% hits | human neuronal cells, NF-kB reporter expression; stronger effect = higher value; in the data active = fold change above about 3.3
STAT1 activator: STAT1 signaling activators, primary screen, cell-based, HTS, luciferase reporter | NIH 3T3 STAT1-luciferase reporter, IFN-gamma, luminescence; 100% = IFN-gamma alone, no compound | activation (% of control), % at 5.5 µM | 200,000 compounds, 2.6% hits | AID 932, 2007;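 active = activation above the screen-wide mean activation plus 3 SD, cut at about 130% in these data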;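 note: raw ratio to IFN-gamma control signal so 100% means no change and 0% no light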
STAT1 inh: STAT1 signaling inhibitors, primary screen, cell-based, HTS, luciferase reporter. NIH 3T3 STAT1-luciferase reporter, IFN-gamma, luminescence. inhibition, % at 5.5 µM. 200,000 compounds, 0.35% hits. AID 920, 2007;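 active = inhibition above a set limit, the mean inhibition across all tested compounds plus 3 SD, cut at about 34% in these data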;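 note: 0% = IFN-gamma with DMSO and 100% = IFN-gamma with 300 µM nifuroxazide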
STAT3 act: IL-6 driven STAT3 reporter potentiators, primary screen, U3A cells, luciferase, luminescence, MLSCN library. 190,000 compounds, 0.91% hits. activation (% of control), % at 5.6 µM. IL-6 STAT3-luciferase reporter; 100% = signal with IL-6 EC80 alone;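 active = activation above the screen-wide mean of compound activation plus 3 SD, cut at about 130% in these data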;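 note: 0% = background luminescence of wells with medium and substrate only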
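Detection: reporter luminescence signal / Assay system: STAT1-lacking human U3A cells, STAT3 luciferase reporter / Incubation: compound pre-incubation 1 h before IL-6, then 6 h stimulation at 37 °C / Control set: IL-6-only high control / Read-out: % activation relative to IL-6 control / Probe or stimulus: Interleukin-6, 33 ng/mL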
Starred values were filed as active, the others as inactive; nt = no result shown.

SMILES | APP 5'UTR act | STAT3 inh | NF-kB neuron act | STAT1 activator | STAT1 inh | STAT3 act
N#CCCN1CCN(C(CNS(=O)(=O)c2ccc(Cl)cc2)c2ccccc2)CC1 (centres undefined) | -7 | -4 | 1.3 | 101 | -1 | 109
COC(=O)CCC(=O)NNC(=O)c1cccc(Cl)c1 | 13 | -2 | 1.5 | 104 | -5 | 102
O=C(c1ccc(-c2ccc(Cl)cc2Cl)o1)N1CCOCC1 | 80 | 4 | 3 | 138* | -42 | 101
CCOc1ccc(C(=O)/C=C/Nc2ccc(S(=O)(=O)N=C(N)N)cc2)cc1 | 1 | -2 | 1.4 | 131* | -34 | 104
O=C(Nc1ccccc1)C1CCCCN1S(=O)(=O)c1ccccc1 (centres undefined) | 17 | -2 | 1.3 | 98 | 0 | 103
CCOc1ccccc1C(=O)Nc1cc(Cl)ccc1O | 1 | -16 | 0.82 | 92 | 2 | 115
CC1=Nc2cc(C(=O)O)ccc2Sc2ccc(C)cc21 | 9 | 2 | 0.96 | 109 | -11 | 99
C#CC(=O)N(c1cccc(OC)c1)C(C(=O)NC1CCCC1)c1cccs1 (centres undefined) | -19 | 110* | 0.14 | 61 | 43* | 14
Cn1ccnc1SCC(=O)Nc1cccc(O)c1 | 9 | 5 | 1.2 | 102 | -2 | 100
Cc1cccc(C(=O)Nc2sc(C)c(-c3ccccc3)c2C#N)c1 | 27 | 11 | 3.5* | 133* | -36 | 94
O=C(Nc1ccc(Cl)c([N+](=O)[O-])c1)c1ccc2c(c1)OCCO2 | 168* | 16 | 3.7* | 139* | -42 | 93
CNc1ncc(C(=O)c2ccc(Cl)c(Cl)c2)s1 | 0 | -7 | 4.3* | 125 | -28 | 107
Cc1ccc(NC(=O)c2ccc3ccccc3n2)cc1S(=O)(=O)N(C)C | 73 | -7 | 1.4 | 134* | -36 | 106
CN(C)c1oc(-c2ccc(Cl)cc2)nc1S(=O)(=O)c1ccccc1 | -13 | 13 | 0.97 | 131* | -34 | 92
CC1CC=C2C(C#N)=C(N)C(C#N)(C#N)C(c3cccs3)C2C1 (centres undefined) | 8 | -2 | 1.2 | 89 | 12 | 107
CCCc1cc2c(=O)c(-c3ccccn3)c(C)oc2cc1O | 30 | -12 | 1.2 | 96 | 3 | 116
Cn1/c(=N/NC(=O)c2ccccc2F)sc2ccccc21 | 79 | 3 | 2 | 149* | -52 | 102
CCC(c1nnnn1CCc1ccccc1)N1CCN(C(=O)c2ccco2)CC1 (centres undefined) | -4 | 4 | 0.9 | 100 | 0 | 99
Cc1cc(NC(=O)CSCc2nc(-c3cccc(F)c3)oc2C)no1 | -4 | 14 | 0.84 | 93 | 7 | 95
CC(=O)NNc1nc(-c2ccccc2)cs1 | 5 | -2 | 1.3 | 103 | -5 | 107
O=C(N/N=C/c1ccccn1)c1cccs1 | 18 | 19 | 1.2 | 132* | -36 | 93
CC(C)C(=O)Nc1cccc(C(=O)Nc2nnc(C(C)C)s2)c1 | 25 | -4 | 2.2 | 146* | -54 | 106
COCCCn1nnnc1SCC(=O)Nc1ccc2c(c1)OCCO2 | 9 | 8 | 1.4 | 96 | 4 | 103
O=C(Nc1ccccc1)N1CCSCC1 | -2 | -3 | 1.7 | 107 | -7 | 105
NC(=O)c1ccccc1N/C=C/C(=O)c1cccs1 | nt | 32 | 5.4* | 138* | -42 | 78
SMILES | APP 5'UTR act | STAT3 inh | NF-kB neuron act | STAT1 activator | STAT1 inh | STAT3 act
COC(=O)c1[nH]c2ccc(C)cc2c1NC(=O)CN1CCN(c2ccccc2)CC1 | 3 | 37 | 0.54 | 88 | 13 | 73
CC(=O)Nc1ccc2nc(SCC(=O)Nc3ccc(N4CCOCC4)c(Cl)c3)sc2c1 | 35 | 5 | 1.6 | 126 | -29 | 102
CCCn1cc(NC(=O)c2cc(-c3ccccc3)on2)cn1 | 0 | 4 | 3.6* | 130* | -32 | 103
CC1(C)CC(=O)C2=C(C1)N1C(=C(C#N)C2c2ccccc2Cl)N=C(N)c2ccccc21 (centres undefined) | 2 | -1 | 0.4 | 100 | 0 | 101
CNC(=O)c1sc(-c2ccccc2)nc1C | 19 | 14 | 1.6 | 110 | -11 | 93
CCn1c(SCC(=O)Nc2cc(NC(C)=O)ccc2OC)nnc1-c1cccnc1 | 13 | -2 | 1.2 | 109 | -10 | 104
CCCCCc1ccc(-c2ccc(OC)cc2)nc1 | 128 | 8 | 3.4* | 140* | -45 | 95
CCCCn1c(CN(C)Cc2ccccc2)nc2c1c(=O)n(C)c(=O)n2C | 7 | 32 | 0.77 | 79 | 23 | 76
CCSc1nnc(-c2ccc(OC)cc2)o1 | 87 | 24 | 2.4 | 128 | -31 | 82
CCSc1nnc(N(CCC(=O)O)CCC(=O)O)s1 | -11 | -1 | 1.3 | 94 | 6 | 101
Cc1ccc(N2C(=O)C(NC(=O)c3ccccc3)(C(F)(F)F)C3=C2CC(C)(C)CC3=O)cc1 (centres undefined) | -11 | -12 | 14* | 99 | 1 | 108
CCCCC(=O)NC1=C(C(=O)OC)SCC1 | -8 | -4 | 1.1 | 100 | 0 | 102
CN1CCN(NC(=O)CN2C(=O)/C(=C/c3c(Cl)cccc3Cl)SC2=S)CC1 | 3 | -43 | 1.3 | 100 | 0 | 135*
COc1cccc(C(=O)Nc2nc(-c3ccc(S(=O)(=O)N4CCOCC4)cc3)cs2)c1 | -3 | 48* | 0.19 | 55 | 47* | 63
COc1ccc(C(=O)N/N=C(/C)c2cccc(NC(=O)C(F)(F)F)c2)cc1 | 75 | 7 | 2.4 | 108 | -10 | 98
COc1cccc(C(=O)Nc2nnc(-c3cccs3)s2)c1 | 56 | 58* | 3.3 | 102 | -2 | 52
CCOc1ccc(OCC(=O)Nc2nccs2)cc1 | 157* | 95* | 2.6 | 43 | 61* | 21
Cc1cc2c(cc1C)CSC(c1c(O)ccc3ccccc13)SC2 | 21 | 7 | 1.1 | 103 | -3 | 101
O=C(O)c1ccc(N=NN2CCCCC2)cc1 | 57 | 5 | 1.9 | 135* | -40 | 98
C[n+]1c(/C=C/c2ccc3c(c2)OCO3)ccc2ccccc21 | 185* | 14 | 0.58 | 115 | -18 | 94
Cc1ccc(N=Nc2c(N)nn3c(N)c(C#N)c(C)nc23)cc1 | -7 | 33 | 0.94 | 129* | -34 | 74
Cc1c(-c2ccc(Cl)cc2)oc(=O)c2c(N)n(-c3ccccc3)nc12 | -8 | 11 | 1.1 | 113 | -14 | 91
CCN1C(=O)/C(=C/C=C2\C=CN(CC)c3ccccc32)SC1=S | 98 | 0 | 0.99 | 100 | 0 | 102
c1ccc(-c2cc(N3CCCCCC3)n[nH]2)cc1 | 28 | 1 | 1.4 | 130* | -33 | 99

Screening results as filed in PubChem.
